# Screening results deposited in PubChem BioAssay by The Scripps Research Institute Molecular Screening Center.
# CHO-K1 Ca ag: counter-screen for M1 agonists: effect in parental CHO-K1 cells | Fluo-8 calcium fluorescence; scaled to maximal ATP response, vehicle zero | activation, % at 3 µM | 360,000 tested, 0.48% active | AID 602248; in the data active = activation above about 15%;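 note: untransfected CHO-K1 host cells lacking M1 receptor as counterscreen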
# CHO-K1 Ca antag: nonselective inhibitor or artifact in parental CHO-K1 cells | ATP-induced calcium, Fluo-8 fluorescence | inhibition, % at 3 µM | 360,000 tested, 0.6% active;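 active = inhibition above a per-plate cutoff, the plate's mean sample inhibition plus 3 SD, cut at about 24% in these data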
# CHRM5 agonist: agonists of human muscarinic M5 receptor (CHRM5) | activation, % at 3 µM | P08912 | CHO-K1 hM5 cells, Fluo-8 calcium fluorescence; 0% DMSO wells, 100% maximal acetylcholine response | 360,000 tested, 0.19% active;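 active = activation above the run's mean over test compounds plus 3 SD, cut at about 23% in these data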;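 note: signal is peak over basal fluorescence ratio across the kinetic read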
# Target sequence (P08912 whole entry, looked up): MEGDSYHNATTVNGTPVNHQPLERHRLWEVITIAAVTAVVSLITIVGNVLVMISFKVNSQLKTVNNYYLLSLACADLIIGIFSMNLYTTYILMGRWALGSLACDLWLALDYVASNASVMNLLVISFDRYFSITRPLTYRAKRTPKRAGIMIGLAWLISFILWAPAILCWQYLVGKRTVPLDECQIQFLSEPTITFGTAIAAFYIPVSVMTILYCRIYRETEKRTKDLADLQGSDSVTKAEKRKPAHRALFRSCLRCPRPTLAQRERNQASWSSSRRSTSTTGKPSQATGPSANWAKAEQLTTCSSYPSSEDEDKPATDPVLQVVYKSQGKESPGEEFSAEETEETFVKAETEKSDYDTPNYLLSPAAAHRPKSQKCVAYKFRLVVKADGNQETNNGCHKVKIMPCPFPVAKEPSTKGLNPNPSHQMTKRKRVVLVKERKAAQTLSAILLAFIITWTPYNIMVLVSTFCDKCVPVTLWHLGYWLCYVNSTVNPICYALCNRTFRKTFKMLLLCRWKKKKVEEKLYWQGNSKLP
# M1 PAM parental: M1 PAM counterscreen hit in parental CHO-K1 cells; activation, % at 3 µM; 360,000 tested, 0.02% active; ATP EC20, Fluo-8 calcium fluorescence; 0% at ATP EC20, 100% at ATP max;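 active = activation above the run cutoff, the mean activation of all test compounds plus 3 SD, cut at about 40% in these data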;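 note: peak over basal fluorescence ratio in a 140 s read after ATP addition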
# M5 PAM: positive allosteric modulators of human muscarinic M5 receptor; P08912; CHO-K1 hM5, Fluo-8 calcium, ACh EC20 PAM; 0% = ACh EC20, 100% = ACh EC100; activation, % at 3 µM; 360,000 tested, 0.3% active;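 active = activation above the run cutoff, the mean activation of all test compounds plus 3 SD, cut at about 18% in these data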
#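 Test system: CHO-K1 hM5 cells / Doses: single-point, 3 µM nominal / Times: Post-acetylcholine fluorescence recording 140 s / Technique: Fluo-8 calcium fluorescence / Measure: Max/basal fluorescence ratio as % of EC20–EC100 ACh window / Benchmarks: low control EC20 acetylcholine (0%), high control EC100 acetylcholine (100%) / Replicates: one well per compound, no replicates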
# M5 antag: antagonists of human muscarinic M5 receptor (CHRM5); P08912; CHO-hM5 cells, Fluo-8 calcium fluorescence, ACh EC80; inhibition, % at 3 µM; 360,000 tested, 0.59% active; AID 624040;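 active = inhibition above a per-plate cutoff, the mean of that plate's test compounds plus 3 SD, cut at about 27% in these data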
# A number is an active result; i = inactive. The list is not random: actives were taken first. Their share in the collection is about 1.7%.
SMILES,CHO-K1 Ca ag,CHO-K1 Ca antag,CHRM5 agonist,M1 PAM parental,M5 PAM,M5 antag
CCCOc1ccc(N2C(=O)CC(N3CCN(c4ccc([N+](=O)[O-])cc4)CC3)C2=O)cc1 (stereo unspecified),24.7,i,i,i,i,i
CCN(CCCNC(=O)C1CCN(S(=O)(=O)c2cnc[nH]2)CC1)c1cccc(C)c1,i,i,i,i,41.9,i
NC(=O)CSc1nnc(Cc2ccc3c(c2)OCO3)n1C1CCCCC1,i,i,i,i,i,i
CN(C)c1c(N)[nH]c2c(c1=O)c(=O)n(C)c(=O)n2C,i,i,i,i,i,i
CCN(c1ccccc1)S(=O)(=O)c1ccc2c(c1)CC(C)N2C(=O)C1CC1 (stereo unspecified),i,i,i,i,i,26.9
Cc1ccccc1Nc1ccc([N+](=O)[O-])cn1,i,i,i,i,i,i
Fc1c(CSC(=S)N2CCOCC2)cccc1CSC(=S)N1CCOCC1,16,i,i,i,i,i
CC(C)CCNC(=O)NC(=O)CSc1nnc(-c2ccccc2F)n1N,i,i,i,i,i,i
CCN(CC)CCOCCOC(=O)C(CC)(CC)c1ccccc1,i,i,i,i,i,i
CC1(C)CCN2CCC(C)(C)c3c(O)ccc1c32,34,26,95,i,i,41
COC(=O)C(c1ccccc1)C1(O)CC(C)N(C)CC1C (stereo unspecified),i,i,i,i,i,i
O=C(Cc1csc(NC(=O)Nc2cccc(Cl)c2)n1)NCc1ccccn1,i,i,i,i,i,i
Cc1ccc(NC(Cc2cc(C)no2)c2ccccc2)cc1 (stereo unspecified),i,i,i,46.0,i,i
CCCc1nnc(NC(=O)Cn2c(=O)oc3cc(Br)ccc32)s1,16.5,i,38.9,i,i,i
O=C(Cc1csc(NC(=O)Nc2cccc(Cl)c2)n1)NC1CCCC1,16,i,i,i,i,i
CCn1c(NCc2cccs2)nc2ccccc21,i,i,i,i,i,i
Cc1cn([C@H]2C[C@H](O)[C@@H](CNCc3cccn3-c3ccncc3)O2)c(=O)[nH]c1=O,i,i,i,i,i,i
O=C(O)c1c(-c2ccccc2)c2oc3ccccc3c2[nH]c1=O,i,28.9,i,i,i,i
C=CCn1c(SCCOc2ccc(OC)cc2)nnc1C(C)NC(=O)c1ccc(OC)cc1 (stereo unspecified),i,i,i,i,i,i
COc1cc(C)ccc1S(=O)(=O)NC(=O)C1(C)CCN1C(=O)c1ccc(C2CCCCC2)cc1 (stereo unspecified),i,27,i,i,i,i
CC1(C)Oc2ccc3ccc(=O)oc3c2/C(=C/Nc2ccc(O)cc2)C1=O,i,i,i,i,i,i
O=C(c1ccccc1)C1N=NCC1c1ccc(Cl)cc1 (stereo unspecified),i,i,27.3,i,i,33.2
COc1ccc(OC)c2c1cc(C(=O)N[C@H](C(=O)N1CCC(C(=O)O)CC1)C(C)C)n2C,i,i,i,i,i,i
Cc1cc(Cl)ccc1OCC(=O)NCc1ccncc1,i,i,i,i,i,i
CCc1nn(C(CC)C(=O)NCc2cccs2)c(=O)c2cc3occc3n12 (stereo unspecified),i,i,i,i,i,i
SMILES,CHO-K1 Ca ag,CHO-K1 Ca antag,CHRM5 agonist,M1 PAM parental,M5 PAM,M5 antag
COc1ccc(C(c2nnnn2C2CCCCC2)N2CCN(C/C=C/c3ccccc3)CC2)cc1 (stereo unspecified),i,i,i,i,i,58
COc1ccccc1N1CCN(C2CCCN(C(=O)c3csc(C)n3)C2)CC1 (stereo unspecified),i,i,i,i,i,i
O=C1CSC(c2ccccn2)N1c1ccccc1F (stereo unspecified),i,i,i,i,i,30.3
COc1cccc(N/C(N)=N/c2nc(C(F)(F)F)cc(=O)[nH]2)c1,18,i,i,i,i,i
CCCCCc1nc2c(=O)[nH]c3ccccc3c2o1,i,i,i,i,i,i
O=C(N/N=C/c1ccccc1)c1ccc(NC(=O)c2ccc(F)cc2)cc1,i,i,i,i,20,i
COc1ccc(NS(=O)(=O)c2ccc3c(c2)N(C(C)=O)CCS3)cc1,17,i,i,i,i,i
CC1CCCCN1C(=O)CSc1nc(-c2ccccc2)cc(=O)[nH]1 (stereo unspecified),i,i,i,i,20.0,i
Nc1nc(SCC(=O)O)[nH]c(=O)c1NC(=O)c1ccccc1F,i,i,i,i,i,i
c1ccc(Cc2noc(CN3CCN(C4CCc5ccccc5C4)CC3)n2)cc1 (stereo unspecified),i,i,i,i,i,i
CCN(CC)S(=O)(=O)c1cccc(-c2nnc(SCCOc3ccc(Cl)cc3)o2)c1,i,i,i,i,i,i
Cc1ccc(Cl)cc1N1CCN(C(=O)CN2C(=O)c3cccc4cccc2c34)CC1,i,26,i,i,i,i
C#Cc1cccc(Nc2nc(NCc3ccccc3OC)nc3ccsc23)c1,i,i,i,i,i,36.1
O=C1Nc2ccccc2/C1=C/C(=O)c1cccs1,i,i,i,i,18.6,i
Cc1ccc(C(=O)/C=C/c2cn(CC(O)CN3CCOCC3)c3ccccc23)cc1 (stereo unspecified),16.3,i,i,i,i,i
Cc1nn(-c2ccccc2)c(Cl)c1/C=C/C(=O)c1ccccc1,i,28,i,i,i,i
CC1CC(C)CN(S(=O)(=O)c2ccc(F)c(C(=O)Nc3ccc(Cl)cc3F)c2)C1 (stereo unspecified),i,i,i,i,i,i
Oc1ccc2ccccc2c1Br,i,24.4,i,i,i,i
O=C(Nc1ccncc1)Nc1cccc(Cl)c1,i,i,i,i,i,30.9
Cc1ccc(NC(=O)CSc2nnc(C(F)(F)F)n2C)cc1[N+](=O)[O-],i,i,i,i,i,i
O=C1c2[nH]nc(-c3ccccc3O)c2C(c2ccc(F)cc2)N1Cc1ccco1 (stereo unspecified),i,i,i,i,i,i
CCOC(=O)Cn1nnc(-c2ccc(SC)cc2)n1,i,i,i,i,i,i
CCN1CCN(c2ccc(NC(=O)COc3ccc(Cl)cc3C)cc2)CC1,i,i,i,i,i,42
O=C(N/N=C/c1cc(Cl)cc(Cl)c1O)c1ccncc1,15,i,i,i,i,i
COc1ccc(C2=CSC3=NCCN23)cc1Br,i,i,i,i,i,i
COc1c(F)c(F)c(C(=O)Nc2ccccc2N2CCN(C(C)=O)CC2)c(F)c1F,i,i,i,i,i,i
O=C(Cn1c(=O)cnc2ccccc21)Nc1ccccc1N1CCOCC1,i,i,i,i,28,i
Cc1sc2ncnc(NC3CCN(Cc4ccccc4)CC3)c2c1C,i,i,i,i,i,29.3
